Test results as given in ChEMBL document CHEMBL3352094, “Trehalose- and glucose-derived glycoamphiphiles: small-molecule and nanoparticle Toll-like receptor 4 (TLR4) modulators” (J Med Chem, 2014).
The source made the active and inactive calls. The rule behind the calls is not given here.

Key:
Toll-like receptor 4 [1] = target: T1, Toll-like receptor 4 (Homo sapiens, UniProt O00206); assay: Agonist activity at TLR4 (unknown origin) expressed in HEK293 Blue cells measured after 2 to 4 hrs by spectrophotometry; assay type: cell-based
T1 sequence (O00206 whole entry): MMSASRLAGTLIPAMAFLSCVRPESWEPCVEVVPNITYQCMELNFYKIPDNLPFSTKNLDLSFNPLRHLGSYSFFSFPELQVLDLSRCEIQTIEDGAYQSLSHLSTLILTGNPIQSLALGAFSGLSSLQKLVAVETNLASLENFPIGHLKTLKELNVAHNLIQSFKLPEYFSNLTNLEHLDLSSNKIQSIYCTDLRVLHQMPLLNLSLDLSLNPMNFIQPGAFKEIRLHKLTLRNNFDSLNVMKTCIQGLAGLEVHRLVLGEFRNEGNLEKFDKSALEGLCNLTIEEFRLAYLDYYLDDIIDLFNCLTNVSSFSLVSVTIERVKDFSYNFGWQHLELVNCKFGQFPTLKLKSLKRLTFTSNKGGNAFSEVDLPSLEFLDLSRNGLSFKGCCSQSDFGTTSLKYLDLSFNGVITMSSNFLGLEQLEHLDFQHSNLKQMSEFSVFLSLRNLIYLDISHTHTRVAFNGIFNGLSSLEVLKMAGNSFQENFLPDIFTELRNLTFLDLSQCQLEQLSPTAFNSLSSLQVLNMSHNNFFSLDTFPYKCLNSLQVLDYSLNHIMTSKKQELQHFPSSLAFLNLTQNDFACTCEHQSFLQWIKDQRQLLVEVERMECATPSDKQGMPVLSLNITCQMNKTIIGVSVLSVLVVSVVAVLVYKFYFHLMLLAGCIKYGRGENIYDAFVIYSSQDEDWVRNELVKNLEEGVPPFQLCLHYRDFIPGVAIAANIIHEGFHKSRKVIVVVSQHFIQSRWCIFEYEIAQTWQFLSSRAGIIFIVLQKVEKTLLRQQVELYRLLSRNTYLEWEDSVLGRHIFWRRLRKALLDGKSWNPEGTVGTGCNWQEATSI
In short: (§1)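 HEK-Blue cells stably transfected with TLR4, MD-2 and CD14 carry a secreted alkaline phosphatase reporter under an NF-κB/AP-1-inducible promoter. TLR4 activation by endotoxin was monitored through secreted alkaline phosphatase.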

Toll-like receptor 4 [2] = target: T1, Toll-like receptor 4; assay: Antagonist activity at human TLR4 expressed in HEK293 cells co-transfected with human MD-2/CD14 assessed as inhibition of LPS-stimulated receptor signal after 2 to 4 hrs by dual luciferase reporter gene assay; assay type: cell-based
In short: (§2)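 Cells were treated with increasing compound concentrations, with or without LPS stimulation (5 nM). Signal is dual-luciferase, normalized, and representative of three independent experiments.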

[3] = Amphiphilicity of the compound assessed as critical micelle concentration by spectrofluorophotometry; assay type: physicochemical
In short: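 The CMC in aqueous solution was determined from the polarity-dependent change in the fluorescence spectrum of pyrene as it partitions into micelles formed by the compound.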

[4] = target: T2, Toll-like receptor 4 (Mus musculus) (UniProt Q9QUK6); assay: Antagonist activity at mouse TLR4 in mouse BMDM cells assessed as inhibition of LPS-stimulated TNFalpha production at 1 to 2 uM for 1 hr before LPS treatment by ELISA; assay type: cell-based
T2 sequence (whole entry): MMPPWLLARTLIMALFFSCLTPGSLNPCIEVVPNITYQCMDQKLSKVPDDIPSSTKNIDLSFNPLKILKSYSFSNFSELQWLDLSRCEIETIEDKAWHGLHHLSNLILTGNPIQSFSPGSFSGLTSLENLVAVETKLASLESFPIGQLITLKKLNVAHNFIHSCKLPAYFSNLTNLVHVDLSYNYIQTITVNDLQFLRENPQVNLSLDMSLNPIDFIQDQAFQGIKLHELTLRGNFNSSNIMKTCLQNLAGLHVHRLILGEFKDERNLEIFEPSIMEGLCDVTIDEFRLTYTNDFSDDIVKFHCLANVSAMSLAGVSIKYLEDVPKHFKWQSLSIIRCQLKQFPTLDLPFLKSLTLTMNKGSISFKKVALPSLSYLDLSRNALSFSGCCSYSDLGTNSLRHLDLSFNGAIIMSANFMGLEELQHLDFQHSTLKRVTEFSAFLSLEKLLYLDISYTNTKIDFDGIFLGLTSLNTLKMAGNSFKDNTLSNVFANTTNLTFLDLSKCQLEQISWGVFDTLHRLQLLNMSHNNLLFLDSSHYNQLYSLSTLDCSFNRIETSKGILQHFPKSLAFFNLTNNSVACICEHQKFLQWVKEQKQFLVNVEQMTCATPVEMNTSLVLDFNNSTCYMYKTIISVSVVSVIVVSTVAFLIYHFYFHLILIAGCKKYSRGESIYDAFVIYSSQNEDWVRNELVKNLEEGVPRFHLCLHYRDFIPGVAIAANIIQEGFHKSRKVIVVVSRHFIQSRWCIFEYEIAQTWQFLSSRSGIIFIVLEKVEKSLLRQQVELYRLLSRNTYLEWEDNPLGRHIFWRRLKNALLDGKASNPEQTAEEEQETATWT
In short: (§3)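 Bone marrow-derived murine macrophages in RPMI with 10% FBS were pretreated with compound (0–2 µM), and LPS was added 1 hour later. After overnight incubation, IL-6 and TNF-α in the medium were measured by ELISA. Cells not given LPS served as negative controls.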

HEK293 = assay: Cytotoxicity against HEK-Blue cells after 3 hrs by MTT assay; assay type: cell-based; details: human, hek293, 3 h
Toll-like receptor 4 [5] = target: T1, Toll-like receptor 4; assay: Agonist activity at human TLR4 expressed in HEK293 cells co-transfected with human MD-2/CD14 assessed as receptor signal after 2 to 4 hrs by dual luciferase reporter gene assay; assay type: cell-based; in short: as §2
Toll-like receptor 4 [6] = target: T3, Toll-like receptor 4 (Mus musculus, UniProt Q9QUK6); assay: (§4) Antagonist activity at mouse TLR4 expressed in HEK293 cells co-transfected with mouse MD-2/CD14 assessed as inhibition of LPS-stimulated receptor signal after 2 to 4 hrs by dual luciferase reporter gene assay; assay type: cell-based; in short: as §2
T3 sequence (Q9QUK6 whole entry): T2 sequence (whole entry)

[7] = target: T2, Toll-like receptor 4 (Mus musculus); assay: as §4; assay type: cell-based; in short: as §2
Toll-like receptor 4 [8] = target: T1, Toll-like receptor 4; assay: Inhibition of LPS-induced TLR4 activation (unknown origin) expressed in HEK293 Blue cells compound treated for 30 mins prior LPS treatment measured after 2 to 4 hrs by spectrophotometry; assay type: cell-based; in short: as §1
[9] = target: T2, Toll-like receptor 4 (Mus musculus); assay: Antagonist activity at mouse TLR4 in mouse BMDM cells assessed as inhibition of LPS-stimulated TNFalpha production at 0.1 to 0.5 uM for 1 hr before LPS treatment by ELISA; assay type: cell-based; in short: as §3
[10] = target: T2, Toll-like receptor 4 (Mus musculus); assay: Antagonist activity at mouse TLR4 in mouse BMDM cells assessed as inhibition of LPS-stimulated IL-6 production at 1 to 2 uM for 1 hr before LPS treatment by ELISA; assay type: cell-based; in short: as §3
Toll-like receptor 4 [11] = target: T1, Toll-like receptor 4; assay: Agonist activity at TLR4 (unknown origin) expressed in HEK293 Blue cells measured after 2 to 4 hrs by spectrophotometry
Mus musculus = assay: Immunosuppressive C57/B16 mouse assessed as inhibition of LPS-induced immune activation measured as TNFalpha secretion at 2 x 10^-7 mol, ip 1 hr prior LPS challenge by ELISA; assay type: functional, organism-based
In short: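 C57/Bl6 mice were given compound i.p. at 2·10^-7 mol/mouse, then LPS i.p. (1·10^-9 mol/mouse) 1 hour later. Sera were collected three hours after LPS and serum TNF-α concentration was determined.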

[12] = target: T2, Toll-like receptor 4 (Mus musculus); assay: Agonist activity at mouse TLR4 expressed in HEK293 cells co-transfected with mouse MD-2/CD14 assessed as receptor signal after 2 to 4 hrs by dual luciferase reporter gene assay; assay type: cell-based; in short: as §2
[13] = target: T2, Toll-like receptor 4 (Mus musculus); assay: Antagonist activity at mouse TLR4 in mouse BMDM cells assessed as inhibition of LPS-stimulated IL-6 production at 0.1 to 0.5 uM for 1 hr before LPS treatment by ELISA; assay type: cell-based; in short: as §3
[14] = target: T2, Toll-like receptor 4 (Mus musculus); assay: Antagonist activity at mouse TLR4 in mouse BMDM cells assessed as inhibition of LPS-stimulated IL-6 production compound treated for 1 hr before LPS challenge by ELISA; assay type: cell-based; in short: as §3
[15] = target: T2, Toll-like receptor 4 (Mus musculus); assay: Activation of mouse TLR4 in mouse BMDM cells by ELISA; assay type: cell-based
[16] = target: T2, Toll-like receptor 4 (Mus musculus); assay: Antagonist activity at mouse TLR4 in mouse BMDM cells assessed as inhibition of LPS-stimulated TNFalpha production compound treated for 1 hr before LPS challenge by ELISA; assay type: cell-based; in short: as §3

Row | Compound | Activity (Toll-like receptor 4 [1]) | IC50 (Toll-like receptor 4 [2]) | inhibition (Toll-like receptor 4 [2]) | CMC [3] | Activity (HEK293) | Activity (Toll-like receptor 4 [5]) | IC50 (Toll-like receptor 4 [6]) | inhibition [7] | IC50 (Toll-like receptor 4 [8]) | inhibition (Toll-like receptor 4 [8]) | Activity (Toll-like receptor 4 [11]) | Activity [12] | Activity (Toll-like receptor 4 [2]) | Activity [7] | further results
1 | CCCCCC(=O)O[C@@H]1[C@H](OC(=O)CCCCC)[C@@H](O[C@H]2O[C@H](Cn3cc(CN(CCN)CCN)nn3)[C@@H](OC(=O)CCCCC)[C@H](OC(=O)CCCCC)[C@H]2OC(=O)CCCCC)O[C@H](Cn2cc(CN(CCN)CCN)nn2)[C@H]1OC(=O)CCCCC | inactive | 200 nM | Dose-dependent effect | 350 µM | Non-toxic | inactive | 200 nM | Dose-dependent effect | 600 nM | Dose-dependent effect | inactive | inactive |  |  | inhibition [4]: Dose-dependent effect; inhibition [9]: inactive; inhibition [10]: Dose-dependent effect; inhibition (Mus musculus): Active; inhibition [13]: inactive
2 | CCCCCC(=O)O[C@@H]1[C@H](OC(=O)CCCCC)[C@@H](O[C@H]2O[C@H](Cn3cc(CNC(=S)NCCN)nn3)[C@@H](OC(=O)CCCCC)[C@H](OC(=O)CCCCC)[C@H]2OC(=O)CCCCC)O[C@H](Cn2cc(CNC(=S)NCCN)nn2)[C@H]1OC(=O)CCCCC | inactive | 600 nM | Dose-dependent effect | 10.9 µM | Non-toxic | inactive | 600 nM | Dose-dependent effect | 5000 nM | Dose-dependent effect | inactive | inactive |  |  | 
3 | CCCCCC(=O)O[C@@H]1[C@@H](OC(=O)CCCCC)[C@@H](OC)O[C@H](CSCCNC(=S)NCCN(CCN)CCN)[C@H]1OC(=O)CCCCC.Cl | inactive | 3900 nM | Dose-dependent effect | 59.7 µM | Non-toxic | inactive | 3300 nM | Dose-dependent effect | 3700 nM | Dose-dependent effect | inactive | inactive |  |  | inhibition [14]: inactive; Activity [15]: inactive; inhibition [16]: inactive
4 | CCCCCCCCCCCCCCO[C@@H]1[C@H](OCCCCCCCCCCCCCC)[C@@H](O[C@H]2O[C@H](CSCCN)[C@@H](OCCCCCCCCCCCCCC)[C@H](OCCCCCCCCCCCCCC)[C@H]2OCCCCCCCCCCCCCC)O[C@H](CSCCN)[C@H]1OCCCCCCCCCCCCCC |  |  |  |  |  | inactive |  |  |  | inactive |  | inactive | inactive | inactive | 
5 | CCCCCCCCCCCCCCO[C@H]1[C@@H](OC)O[C@H](CSCCN)[C@@H](O)[C@@H]1OCCCCCCCCCCCCCC |  |  |  |  |  | inactive |  |  |  | inactive |  | inactive | inactive | inactive | 
6 | CCCCCC(=O)O[C@@H]1[C@H](OC(=O)CCCCC)[C@@H](O[C@H]2O[C@H](CSCCN)[C@@H](OC(=O)CCCCC)[C@H](OC(=O)CCCCC)[C@H]2OC(=O)CCCCC)O[C@H](CSCCN)[C@H]1OC(=O)CCCCC | inactive | 1400 nM | Dose-dependent effect | 97.7 µM | Non-toxic | inactive | 800 nM | Dose-dependent effect | 1300 nM | Dose-dependent effect | inactive | inactive |  |  | inhibition [14]: inactive; Activity [15]: inactive; inhibition [16]: inactive
7 | CCCCCCO[C@@H]1[C@@H](OCCCCCC)[C@@H](OC)O[C@H](CN)[C@H]1OCCCCCC |  |  |  |  |  | inactive |  |  |  | inactive |  | inactive | inactive | inactive | 
8 | CCCCCCO[C@@H]1[C@H](OCCCCCC)[C@@H](O[C@H]2O[C@H](CSCCN)[C@@H](OCCCCCC)[C@H](OCCCCCC)[C@H]2OCCCCCC)O[C@H](CSCCN)[C@H]1OCCCCCC |  |  |  |  |  | inactive |  |  |  | inactive |  | inactive | inactive | inactive | 
9 | CCCCCCO[C@H]1[C@@H](OC)O[C@H](CSCCN)[C@@H](O)[C@@H]1OCCCCCC |  |  |  |  |  | inactive |  |  |  | inactive |  | inactive | inactive | inactive | 
10 | CCCCCC(=O)O[C@@H]1[C@@H](OC(=O)CCCCC)[C@@H](OC)O[C@H](Cn2cc(CN(CCNC(=S)NCCN)CCNC(=S)NCCN)nn2)[C@H]1OC(=O)CCCCC |  |  |  |  |  | inactive |  |  |  | inactive |  | inactive | inactive | inactive | 
